# Source: ChEMBL document CHEMBL1147245, “Chemistry of renieramycins. Part 3.(1) isolation and structure of stabilized renieramycin type derivatives possessing antitumor activity from Thai sponge Xestospongia species, pretreated with potassium cyanide” (J Nat Prod, 2003)
# How the values were obtained:
# Assay type in all cases: functional, cell-based
# HCT-116 = test: Cytotoxicity against human HCT116 cells after 4 days; conditions: HCT-116, 96 h
# Procedure, shortened: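 HCT116 cells seeded as single-cell suspension at 2×10^3 cells/well onto serially diluted compounds, cultured 4 days; growth read with a cell counting kit. IC50 taken as concentration giving 50% growth inhibition relative to untreated control.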
# QG-56 = test: Cytotoxicity against human QG56 cells after 4 days; conditions: QG-56, 96 h
# NCI-H460 = test: Cytotoxicity against human NCI-H460 cells after 4 days; conditions: NCI-H460, 96 h
# DLD-1 = test: Cytotoxicity against human DLD1 cells after 4 days; conditions: DLD-1, 96 h
Compound,IC50 (HCT-116) [nM],IC50 (QG-56) [nM],IC50 (NCI-H460) [nM],IC50 (DLD-1) [nM]
C/C=C(/C)C(=O)OC[C@H]1C2=C(C[C@H]3[C@H]4C5=C(C(=O)C(C)=C(OC)C5=O)[C@H](O)[C@@H]([C@H](C#N)N13)N4C)C(=O)C(C)=C(OC)C2=O [RENIERAMYCIN O],28,40,–,–
C/C=C(/C)C(=O)OC[C@H]1C2=C(C[C@H]3[C@H]4c5c(O)c(OC)c(C)c(O)c5[C@H](O)[C@@H]([C@H](C#N)N13)N4C)C(=O)C(C)=C(OC)C2=O [RENIERAMYCIN N],5.6,11,6.7,5.7
C/C=C(/C)C(=O)OC[C@H]1C2=C(C[C@H]3[C@H]4C5=C(C[C@@H]([C@H](C#N)N13)N4C)C(=O)C(C)=C(OC)C5=O)C(=O)C(C)=C(OC)C2=O [RENIERAMYCIN M],7.9,19,5.9,9.6
COc1cc2c(cc1O)CCN[C@]21CS[C@@H]2c3c(OC(C)=O)c(C)c4c(c3[C@H](COC1=O)N1[C@@H]2[C@H]2c3c(cc(C)c(OC)c3O)C[C@@H]([C@@H]1C#N)N2C)OCO4 [ECTEINASCIDIN 770],1.2,3.9,0.64,2.4
COC1=C(C)C(=O)C2=C(C1=O)[C@@H]1[C@@H]3CC4=C(C(=O)C(OC)=C(C)C4=O)[C@H](CNC(=O)C(C)=O)N3[C@@H](C#N)[C@H](C2)N1C [SAFRAMYCIN A],0.4,5.5,2.1,0.6
